Data: ChEMBL document CHEMBL1134314, “Characterization of the 1H-cyclopentapyrimidine-2,4(1H,3H)-dione derivative (S)-CPW399 as a novel, potent, and subtype-selective AMPA receptor full agonist with partial desensitization properties” (J Med Chem, 2001)
Calls of active or inactive are those of the source. No cut-off for these calls is given here.

Legend:
[1] = target: Glutamate receptor ionotropic, AMPA (Rattus norvegicus, UniProt P19490+P19491+P19492+P19493); test: Binding affinity towards AMPA receptor in rat brain; format: tissue-based
[2] = target: Glutamate receptor ionotropic, kainate; test: Binding affinity towards Ionotropic glutamate receptor kainate in rat brain; format: tissue-based
Outline: (§1)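 Radioligand competition binding on native ionotropic glutamate receptors in rat brain membranes. Inactivity was defined at 10^-4 M. Values are means ± SEM of three to four competition experiments, each run in triplicate.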

[3] = target: Glutamate NMDA receptor (Rattus norvegicus) (UniProt P35439+Q00959+Q00960+Q00961+Q62645+Q8VHN2+Q9R1M7); test: Binding affinity towards NMDA receptor; not active; format: protein-complex assay; outline: as §1
[4] = Hill slope was determined

SMILES	Ki [1] [µM]	Ki [2] [µM]	NA [3]	Hill coefficient [4]
N[C@@H](Cn1c2c(c(=O)[nH]c1=S)CCC2)C(=O)O	1.37	> 10	–	–
N[C@@H](Cn1c2c(c(=O)[nH]c1=O)CCC2)C(=O)O	–	7.94	inactive	0.95 nH [middle of 8 runs]
